From ChEMBL document CHEMBL3124909, “Heat shock protein 70 inhibitors. 2. 2,5'-thiodipyrimidines, 5-(phenylthio)pyrimidines, 2-(pyridin-3-ylthio)pyrimidines, and 3-(phenylthio)pyridines as reversible binders to an allosteric site on heat shock protein 70” (J Med Chem, 2014)
The source made the active and inactive calls. No cut-off for these calls is given here.

What was measured:
MOLM-13 [1] = assay: Induction of apoptosis in human MOLM13 cells assessed as caspase 3/7 activation after 16 hrs by fluorescence assay; type: functional, cell-based
Summary of the method: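 MOLM-13 cells at 30000/well in RPMI, held up to 24 h (37 °C, 5% CO2), then exposed 16 h to compound or DMSO. Buffer with 10 mM HEPES pH 7.5, 2 mM EDTA, 0.1% CHAPS and 25 μM Z-DEVD-R110 substrate added; fluorescence read once signal stabilized. Percent apoptotic increase calculated relative to control cells.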

MDA-MB-468 [2] = assay: Inhibition of HSP70 in human MDA-MB-468 cells assessed as Raf-1 degradation at 0.5 to 25 uM by Western blotting analysis; type: cell-based
Summary of the method: (§1)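 Cells (SKBr3, MDA-MB-468, MiaPaCa-2 in DME/F12; MOLM-13 in RPMI; 10% FBS) grown to 60–70% confluence, then given inhibitor or DMSO. Lysis in 50 mM Tris pH 7.4, 150 mM NaCl, 1% NP-40. Protein measured by BCA, and client proteins or cleaved PARP detected by immunoblotting with peroxidase-conjugated secondary antibody.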

SK-BR-3 [3] = assay: Inhibition of HSP70 in human SKBR3 cells assessed as Raf-1 degradation by Western blotting analysis; type: cell-based; summary of the method: as §1
[4] = target: Heat shock protein HSP 90-beta (Homo sapiens) (UniProt P08238); assay: Displacement of GM-Cy3B from HSP90 in human SKBR3 cells after 24 hrs by fluorescence polarization assay; details: SK-BR-3
Chain of Heat shock protein HSP 90-beta (Homo sapiens) (P08238 whole entry): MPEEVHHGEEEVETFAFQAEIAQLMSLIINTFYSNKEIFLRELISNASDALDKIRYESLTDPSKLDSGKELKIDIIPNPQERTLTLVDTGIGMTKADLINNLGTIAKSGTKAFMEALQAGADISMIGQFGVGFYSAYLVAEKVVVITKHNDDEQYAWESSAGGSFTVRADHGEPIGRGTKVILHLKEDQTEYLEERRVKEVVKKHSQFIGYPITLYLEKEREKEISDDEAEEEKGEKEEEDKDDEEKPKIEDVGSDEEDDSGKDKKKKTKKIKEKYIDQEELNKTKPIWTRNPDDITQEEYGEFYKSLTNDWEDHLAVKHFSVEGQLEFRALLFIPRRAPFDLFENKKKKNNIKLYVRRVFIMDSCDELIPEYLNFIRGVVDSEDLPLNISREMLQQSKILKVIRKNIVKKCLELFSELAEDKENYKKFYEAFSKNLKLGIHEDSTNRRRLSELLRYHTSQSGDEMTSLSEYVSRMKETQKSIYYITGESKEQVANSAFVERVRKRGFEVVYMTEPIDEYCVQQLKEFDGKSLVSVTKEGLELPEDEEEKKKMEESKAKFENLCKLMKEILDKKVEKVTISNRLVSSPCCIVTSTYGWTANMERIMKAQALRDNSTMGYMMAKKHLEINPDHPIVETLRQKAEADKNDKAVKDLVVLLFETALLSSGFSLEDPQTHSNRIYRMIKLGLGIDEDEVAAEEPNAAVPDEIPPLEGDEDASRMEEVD

HEK293 [5] = assay: Inhibition of human HSP70 expressed in HEK293 cells assessed as inhibition of refolding of heat denatured luciferase at 10 uM incubated for 1 hr followed by heat treatment measured after 2 hrs by Western blotting analysis; type: cell-based
Summary of the method: (§2)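 HEK293 cells cotransfected with C-terminal HA-luciferase plus N-terminal Flag-human Hsp70 or control vector. Two days later: cycloheximide 50 μg/mL, compound at 10 μM added just before 1 h at 45 °C, then recovery at 37 °C up to 2 h. Triton X-100 lysates cleared at 20000g; luciferase activity normalized to protein, expressed as % of pre-heat-shock activity; soluble proteins immunoblotted.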

[6] = test system: Heat shock 70 kDa protein (Homo sapiens); assay: Inhibition of HSP70 in human SKBR3 cells assessed as inhibition of HSP70-HOP-HSP90 complex formation after 24 hrs by Western blotting analysis; details: SK-BR-3
[7] = Cytotoxicity against human SKBR3 cells after 72 hrs by alamar blue assay; type: functional, SK-BR-3
Summary of the method: (§3)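 Alamar Blue (resazurin) viability assay: attached cells (SKBr3) plated at 8000/well, suspension cells (Kasumi-1) at 20000/well, left 24 h at 37 °C, then drug added in triplicate for 72 h. Alamar Blue 50 μM added, fluorescence read 6 h later (ex 530, em 580 nm). Growth inhibition versus control corrected for time-zero population; IC50 = concentration giving 50% growth inhibition.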

MDA-MB-468 [8] = assay: Inhibition of HSP70 in human MDA-MB-468 cells assessed as STAT-3 degradation at 0.5 to 25 uM by Western blotting analysis; type: cell-based; summary of the method: as §1
MIA PaCa-2 [9] = assay: Inhibition of HSP70 in human MIAPaCa2 cells assessed as Raf-1 degradation at 1 to 20 uM by Western blotting analysis; type: cell-based; summary of the method: as §1
SK-BR-3 [10] = assay: Inhibition of HSP70 in human SKBR3 cells assessed as HER2 degradation by Western blotting analysis; type: cell-based; summary of the method: as §1
MIA PaCa-2 [11] = assay: Inhibition of HSP70 in human MIAPaCa2 cells assessed as AKT degradation at 1 to 20 uM by Western blotting analysis; type: cell-based; summary of the method: as §1
MIA PaCa-2 [12] = assay: Inhibition of HSP70 in human MIAPaCa2 cells assessed as STAT-3 degradation at 1 to 20 uM by Western blotting analysis; type: cell-based; summary of the method: as §1
Kasumi 1 = assay: Cytotoxicity against human Kasumi-1 cells after 72 hrs by alamar blue assay; type: functional, cell-based; summary of the method: as §3
[13] = target: Receptor-type tyrosine-protein kinase FLT3 (Homo sapiens) (UniProt P36888); assay: Inhibition of HSP70 in human MOLM13 cells assessed as mutant FLT3 degradation at 1 to 20 uM by Western blotting analysis; type: cell-based; details: MOLM-13; summary of the method: as §1
Chain of Receptor-type tyrosine-protein kinase FLT3 (Homo sapiens) (P36888 whole entry): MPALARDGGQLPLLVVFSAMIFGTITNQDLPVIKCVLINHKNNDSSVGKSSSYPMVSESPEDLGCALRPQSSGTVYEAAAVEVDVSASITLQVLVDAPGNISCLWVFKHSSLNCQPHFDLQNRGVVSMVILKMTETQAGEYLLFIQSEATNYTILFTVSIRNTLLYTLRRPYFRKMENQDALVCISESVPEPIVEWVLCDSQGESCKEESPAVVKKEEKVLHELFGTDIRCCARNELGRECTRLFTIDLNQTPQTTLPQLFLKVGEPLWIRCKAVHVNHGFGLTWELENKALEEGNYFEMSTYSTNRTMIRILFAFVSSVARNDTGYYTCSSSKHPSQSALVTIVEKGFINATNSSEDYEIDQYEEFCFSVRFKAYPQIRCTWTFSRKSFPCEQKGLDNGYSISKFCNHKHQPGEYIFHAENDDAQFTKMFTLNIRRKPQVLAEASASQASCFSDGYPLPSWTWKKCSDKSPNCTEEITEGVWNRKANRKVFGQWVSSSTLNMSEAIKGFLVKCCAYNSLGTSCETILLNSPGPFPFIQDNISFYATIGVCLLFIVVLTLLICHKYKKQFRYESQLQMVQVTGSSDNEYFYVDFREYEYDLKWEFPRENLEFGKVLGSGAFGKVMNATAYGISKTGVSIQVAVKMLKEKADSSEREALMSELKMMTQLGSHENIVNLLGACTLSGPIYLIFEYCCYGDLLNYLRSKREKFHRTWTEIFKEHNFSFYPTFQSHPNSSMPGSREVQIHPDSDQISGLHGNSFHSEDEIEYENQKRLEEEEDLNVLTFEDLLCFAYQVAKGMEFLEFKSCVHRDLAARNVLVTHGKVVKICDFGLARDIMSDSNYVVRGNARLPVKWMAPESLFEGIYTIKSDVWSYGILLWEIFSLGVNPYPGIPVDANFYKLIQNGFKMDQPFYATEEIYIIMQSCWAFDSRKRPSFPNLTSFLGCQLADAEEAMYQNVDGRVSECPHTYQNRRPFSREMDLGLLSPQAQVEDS

HEK293 [14] = assay: Inhibition of HSP70 in HEK293 cells assessed as inhibition of refolding of heat denatured luciferase at 10 uM incubated for 1 hr followed by heat treatment measured after 2 hrs by Western blotting analysis; type: cell-based; details: Homo sapiens; summary of the method: as §2
MOLM-13 [15] = assay: Inhibition of HSP70 in human MOLM13 cells assessed as STAT5 degradation at 1 to 20 uM by Western blotting analysis; type: cell-based; summary of the method: as §1
SK-BR-3 [16] = assay: Induction of apoptosis in human SKBR3 cells assessed as c-PARP cleavage by Western blotting analysis; type: functional; summary of the method: as §1
[17] = Homo sapiens, MOLM-13, 16 h, read-out: IC50
[18] = Homo sapiens, Kasumi 1, 72 h, read-out: IC50

SMILES | IC50 (MOLM-13 [1]; [17]) [µM] | INH (SK-BR-3 [3]) [µM] | INH [4] [µM] | GI [7] [µM] | INH (SK-BR-3 [10]) [µM] | IC50 (Kasumi 1; [18]) [µM] | INH (SK-BR-3 [16]) [µM] | also measured
CCC(=O)Nc1cccc(Sc2ccc(N3CCN(C)CC3)nc2OC)c1 | 39 |  |  |  |  |  |  | 
CN1CCN(c2ncc(Sc3cccc(NC(=O)CN)c3)c(OCc3ccccc3)n2)CC1 | 1.9 | 1.2 | > 500 | 2.1 | 1.5 | 2.3 | 1.5 | inhibition (MDA-MB-468 [2]): Active; inhibition (HEK293 [5]): Active; inhibition [6]: Dose-dependent effect; inhibition (MDA-MB-468 [8]): Active; inhibition (MIA PaCa-2 [9]): Active; inhibition (MIA PaCa-2 [11]): Active; inhibition (MIA PaCa-2 [12]): Active; inhibition [13]: Active; inhibition (HEK293 [14]): Active; inhibition (MOLM-13 [15]): Active
COc1nc(N2CCN(C)CC2)ccc1Sc1nccc(NC(=O)C2CC2)n1 | 63 |  |  |  |  | 58.5 |  | 
COc1nc(N2CCN(C)CC2)nc(OC)c1Sc1cccc(NC(=O)C2CCCCC2)c1 |  |  |  |  |  |  |  | IC50 (Kasumi 1; kasumi 1): ND(Insoluble); IC50 (MOLM-13 [1]; molm-13): ND(Insoluble)
C=CCC(=O)Nc1cccc(Sc2c(OC)nc(N3CCN(C)CC3)nc2OC)c1 | 65 |  |  |  |  |  |  | 
CN1CCN(c2ccc(Sc3cccc(NC(=O)CN)c3)c(O)n2)CC1 | > 250 |  |  |  |  |  |  | 
CC(=O)Nc1cccc(Sc2cnc(N3CCN(C)CC3)nc2OCc2ccccc2)c1 | 10.2 |  |  |  |  | 5.2 |  | 
C=CC(=O)Nc1ccnc(Sc2c(C)nc(N3CCN(C)CC3)nc2C)n1 |  | 5 | > 500 | 1.8 | 4 |  | 5 | 
C=CC(=O)Nc1cc(N)nc(Sc2c(OCC)nc(N3CCN(C)CC3)nc2OCC)n1 |  | 2.5 | > 500 | 1.1 | 1 |  | 1.5 | 
CCC(=O)Nc1ccnc(Sc2c(OC)nc(N3CCN(C)CC3)nc2OC)n1 | 142 |  |  |  |  |  |  | 
COc1nc(N2CCN(C)CC2)nc(OC)c1Sc1nccc(NC(C)=O)n1 | 150 |  |  |  |  |  |  | 
COc1nc(N2CCN(C)CC2)ncc1Sc1cccc(NC(=O)CN)c1 | 13 | 15 | > 500 | 15 | 18 | 25.2 | 19 | 
COc1nc(N2CCN(C)CC2)nc(OC)c1Sc1cccc(NC(=O)CN)c1 | 18 | 20 | > 500 | 25 | 20 | 22.5 | 40 | 
Cc1nc(N2CCN(C)CC2)nc(C)c1Sc1nccc(NC(=O)C2CC2)n1 | 68 |  |  |  |  | 60.5 |  | 
COc1nc(N2CCN(C)CC2)nc(OC)c1Sc1cccc(NC(=O)C2CCC2)c1 | 60 | 45 | > 250 | 70 | 70 | 47.2 | 75 | 
CC(N)C(=O)Nc1cccc(Sc2cnc(N3CCN(C)CC3)nc2OCc2ccccc2)c1 (stereo not given) | 2 |  |  |  |  | 4.8 |  | 
CCC(=O)Nc1cccc(Sc2c(OC)nc(N3CCN(C)CC3)nc2OC)c1 | 65 | 80 | > 500 | 55 | 75 |  | 75 | 

SMILES | IC50 (MOLM-13 [1]; [17]) [µM] | INH (SK-BR-3 [3]) [µM] | INH [4] [µM] | GI [7] [µM] | INH (SK-BR-3 [10]) [µM] | IC50 (Kasumi 1; [18]) [µM] | INH (SK-BR-3 [16]) [µM] | also measured
COc1nc(N2CCN(C)CC2)ccc1Sc1cccc(NC(=O)c2ccccc2)c1 | 20 | 20 | > 250 | 20 | 19 | 4.7 | 25 | 
COc1nc(N2CCN(C)CC2)ccc1Sc1cccc(NC(=O)C2CC2)c1 | 32 |  |  |  |  | 36.4 |  | 
COc1nc(N2CCN(C)CC2)ccc1Sc1cccc(NC(=O)CN)c1 | 21 |  |  |  |  | 19.1 |  | 
CN1CCN(c2ncc(Sc3cccc(NC(=O)CN)c3)c(-c3ccccc3)n2)CC1 | 25.2 |  |  |  |  | 20.8 |  | 
CCOc1nc(N2CCN(C)CC2)nc(OCC)c1Sc1nc(N)cc(NC(=O)CC)n1 | 37 | 70 | > 250 | 55 | 50 | 51.4 | 80 | 
CCC(=O)Nc1ccnc(Sc2ccc(N3CCN(C)CC3)nc2OC)n1 | 102 |  |  |  |  |  |  | 
Cc1nc(N2CCN(C)CC2)nc(C)c1Sc1nccc(NC(=O)c2ccco2)n1 | 32 | 25 | > 250 | 30 | 25 | 30.3 | 30 | 
CC(C)C(N)C(=O)Nc1cccc(Sc2cnc(N3CCN(C)CC3)nc2OCc2ccccc2)c1 (stereo not given) | 2.4 |  |  |  |  | 3.1 |  | 
CCCCCCCC(=O)Nc1cc(N)nc(Sc2c(OC)nc(N3CCN(C)CC3)nc2OC)n1 | > 50 | > 25 | > 500 |  | > 25 |  | >25 | 
COc1nc(N2CCN(C)CC2)nc(OC)c1Sc1cccc(NC(=O)c2ccccc2)c1 | 8 | 10 | 497 | 8 | 7.5 | 8.1 | 7.5 | 
CCOc1nc(N2CCN(C)CC2)nc(OCC)c1Sc1nc(N)cc(NC(=O)C2CC2)n1 | 95 |  |  |  |  |  |  | 
CN1CCN(c2ncc(Sc3cccc(NC(=O)CN)c3)c(OCc3ccncc3)n2)CC1 | 7.8 |  |  |  |  | 10.7 |  | 
COc1nc(N2CCN(C)CC2)nc(OC)c1Sc1nc(N)cc(NC(=O)CCN(C)C)n1 | 25 | 50 | > 500 |  | 70 | 14.7 | 75 | 
COc1nc(N2CCN(C)CC2)nc(OC)c1Sc1nc(N)cc(NC(C)=O)n1 | 165 | 150 | > 500 |  | 125 |  | 180 | 
CCC(=O)Nc1ccnc(Sc2c(C)nc(N3CCN(C)CC3)nc2C)n1 | 98 |  |  |  |  |  |  | 
CN1CCN(c2ncc(Sc3cccc(NC(=O)c4ccccc4)c3)c(OCc3ccccc3)n2)CC1 | 4.1 |  |  |  |  | 3.1 |  | 
CN1CCN(c2ncc(Sc3cccc(NC(=O)C4CCCN4)c3)c(OCc3ccccc3)n2)CC1 (stereo not given) | 1.7 |  |  |  |  | 2.9 |  | 
